# Square brackets hold non-standard residues; d marks the D form. Peptide text beside a SMILES is read from it. * marks the point of attachment. Dmt = Cc1cc(O)cc(C)c1C[C@H](N)C(=O)O; Tic = O=C(O)[C@@H]1Cc2ccccc2CN1; NHBn = c1ccc(CN*)cc1; NHPh = c1ccc(N*)cc1
# Legend:
# Mu-type opioid receptor = Mu-type opioid receptor (Cavia porcellus, UniProt P97266); assay: Agonist activity at mu opioid receptor by guinea pig ileum assay; assay type: functional, tissue-based
# Procedure, shortened: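 Myenteric plexus–longitudinal muscle from male guinea pig ileum was field-stimulated with supramaximal bipolar rectangular pulses. Agonism was read as inhibition of the electrically evoked twitch, referenced to dermorphin. IC50 came from dose-response curves over at least six experiments on fresh tissue.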
# [1] = biological target: Opioid receptors; mu & delta (Homo sapiens) (UniProt P41143+P35372); assay: Selectivity for delta opioid receptor over mu opioid receptor; assay type: protein assay
# Procedure, shortened: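 Non-specific binding was set with 2 μM unlabeled peptide. Five to eight peptide doses were run in duplicate, with independent repeats on different preparations. Samples were filtered on 0.1% polyethylenimine-soaked glass fiber filters and washed thrice with ice-cold buffered BSA. Ki was derived by Cheng–Prusoff.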
# [2] = biological target: Delta-type opioid receptor (Mus musculus) (UniProt P32300); assay: (§1) Agonist activity at delta opioid receptor by mouse vas deferens assay; assay type: functional, tissue-based
# Procedure, shortened: (§2)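 Isolated mouse vas deferens was field-stimulated with supramaximal bipolar rectangular pulses. Agonism was read as inhibition of the electrically evoked twitch, referenced to deltorphin C. IC50 came from dose-response curves over at least six experiments on fresh tissue.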
# [3] = biological target: Delta-type opioid receptor (Mus musculus, UniProt P32300); assay: as §1; assay type: functional, tissue-based; procedure, shortened: as §2
# [4] = biological target: Delta-type opioid receptor (Mus musculus) (UniProt P32300); assay: Activity at delta opioid receptor by mouse vas deferens assay; assay type: functional, tissue-based; conditions: filed as partial agonist; procedure, shortened: as §2
# Mu-type opioid receptor, sequence (P97266 whole entry): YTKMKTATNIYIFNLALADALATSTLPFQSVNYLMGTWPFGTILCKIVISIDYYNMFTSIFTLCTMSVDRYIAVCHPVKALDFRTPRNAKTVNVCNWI
# Delta-type opioid receptor, sequence (P32300 whole entry): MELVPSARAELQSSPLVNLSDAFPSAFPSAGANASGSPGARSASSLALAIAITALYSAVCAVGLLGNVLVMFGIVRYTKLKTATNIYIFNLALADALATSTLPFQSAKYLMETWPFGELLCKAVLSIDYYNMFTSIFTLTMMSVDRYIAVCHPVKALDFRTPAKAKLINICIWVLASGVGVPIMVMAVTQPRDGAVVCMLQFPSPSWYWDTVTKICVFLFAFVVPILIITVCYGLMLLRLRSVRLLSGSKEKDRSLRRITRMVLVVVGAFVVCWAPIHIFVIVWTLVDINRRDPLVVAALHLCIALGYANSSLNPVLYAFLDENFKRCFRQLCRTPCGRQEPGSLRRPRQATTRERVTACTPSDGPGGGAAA
# Delta-type opioid receptor (Mus musculus), sequence (P32300 whole entry): as above
# Opioid receptors; mu & delta (Homo sapiens), sequence (P35372 whole entry, looked up): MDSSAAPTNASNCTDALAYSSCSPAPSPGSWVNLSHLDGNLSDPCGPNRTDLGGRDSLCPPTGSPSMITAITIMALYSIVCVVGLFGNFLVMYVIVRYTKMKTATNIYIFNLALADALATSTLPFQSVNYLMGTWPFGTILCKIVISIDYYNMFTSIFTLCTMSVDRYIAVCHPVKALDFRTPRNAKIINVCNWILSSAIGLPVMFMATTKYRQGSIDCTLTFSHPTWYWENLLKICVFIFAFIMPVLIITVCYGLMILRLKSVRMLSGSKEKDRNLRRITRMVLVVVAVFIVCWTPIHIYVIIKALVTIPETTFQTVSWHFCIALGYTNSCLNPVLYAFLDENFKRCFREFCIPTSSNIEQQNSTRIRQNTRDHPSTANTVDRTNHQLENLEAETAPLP
# Opioid receptors; mu & delta (Homo sapiens), sequence (P41143 whole entry, looked up): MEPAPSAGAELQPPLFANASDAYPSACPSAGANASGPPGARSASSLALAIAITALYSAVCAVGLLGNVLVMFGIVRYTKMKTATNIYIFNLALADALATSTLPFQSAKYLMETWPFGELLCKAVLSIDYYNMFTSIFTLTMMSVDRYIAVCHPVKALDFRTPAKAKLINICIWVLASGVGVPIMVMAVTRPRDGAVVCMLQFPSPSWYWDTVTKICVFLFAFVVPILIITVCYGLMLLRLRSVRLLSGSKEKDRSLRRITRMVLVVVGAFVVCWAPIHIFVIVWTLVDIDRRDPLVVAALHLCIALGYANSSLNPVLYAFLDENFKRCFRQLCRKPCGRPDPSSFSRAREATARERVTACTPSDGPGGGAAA
compound,measurement,setting,value
Cc1cc(O)cc(C)c1C[C@H](N)C(=O)N1Cc2ccccc2C[C@H]1C(=O)NCC(=O)NCc1ccccc1 (H-[Dmt]-[Tic]-Gly-NHBn),IC50,Mu-type opioid receptor,2.69 nM
same,Selectivity ratio,[1],5.3
Cc1cc(O)cc(C)c1C[C@H](N)C(=O)N[C@H]1Cc2ccccc2CN(CC(=O)Nc2ccccc2)C1=O,IC50,Mu-type opioid receptor,95 nM
same,%max,[2],40%
same,IC50,[3],650 nM
same,Activity,[4],Partial agonist
Cc1cc(O)cc(C)c1C[C@H](N)C(=O)N[C@H]1Cc2ccccc2CN(CC(=O)NCc2ccccc2)C1=O,IC50,Mu-type opioid receptor,51 nM
same,IC50,[3],830 nM
Cc1cc(O)cc(C)c1C[C@H](N)C(=O)N1Cc2ccccc2C[C@H]1C(=O)NCC(=O)Nc1ccccc1 (H-[Dmt]-[Tic]-Gly-NHPh),IC50,Mu-type opioid receptor,2.57 nM
same,Selectivity ratio,[1],3.6
same,IC50,[3],3.02 nM
Cc1cc(O)cc(C)c1C[C@H](N)C(=O)N[C@H]1Cc2ccccc2CN(Cc2nc3ccccc3[nH]2)C1=O,IC50,Mu-type opioid receptor,231 nM
same,%max,[2],40%
same,IC50,[3],2700 nM
same,Activity,[4],Partial agonist

# From ChEMBL document CHEMBL1138032, “New 2',6'-dimethyl-L-tyrosine (Dmt) opioid peptidomimetics based on the Aba-Gly scaffold. Development of unique mu-opioid receptor ligands” (J Med Chem, 2006)
